Data as given in ChEMBL document CHEMBL1153124, “5-Lipoxygenase-activating protein inhibitors. Part 2: 3-{5-((S)-1-Acetyl-2,3-dihydro-1H-indol-2-ylmethoxy)-3-tert-butylsulfanyl-1-[4-(5-methoxy-pyrimidin-2-yl)-benzyl]-1H-indol-2-yl}-2,2-dimethyl-propionic acid (AM679)--a potent FLAP inhibitor” (Bioorg Med Chem Lett, 2010).

Assays:
[1] = Inhibition of LTB4 production in calcium ionophore A23187 treated human leukocytes; format: functional, cell-based; settings: Leukocyte
In short: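 Human leukocytes challenged with calcium ionophore; LTB4 produced by the cells was measured. IC50 is the average of n ≥ 3.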

[2] = tested on: Blood; test: Inhibition of LTB4 production in calcium ionophore treated A23187 human whole blood after 15 mins; format: functional, tissue-based; settings: 0.25 h
[3] = molecular target: T1, Arachidonate 5-lipoxygenase-activating protein (Homo sapiens, UniProt P20292); test: Binding affinity to FLAP in human PMN derived membrane; format: cell membranes
T1 sequence (P20292 whole entry): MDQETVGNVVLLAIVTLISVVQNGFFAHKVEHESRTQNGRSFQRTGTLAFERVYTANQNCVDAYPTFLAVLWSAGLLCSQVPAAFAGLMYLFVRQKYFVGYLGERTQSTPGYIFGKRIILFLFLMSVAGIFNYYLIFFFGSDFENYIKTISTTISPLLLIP
In short: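 FLAP binding measured in membranes derived from human polymorphonuclear leukocytes (PMN). IC50 values are the average of n ≥ 3.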

[4] = Clearance in rat at 10 mg/kg, po; format: ADME, organism-based; design: dose 10 mg/kg, route oral; settings: in vivo
In short: (§1)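 Rat, oral dosing at 10 mg/kg given as the sodium carboxylate salt. Read-outs: F, clearance, Cmax, AUC and half-life.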

[5] = Bioavailability in rat at 10 mg/kg; format: ADME, organism-based; settings: in vivo; in short: as §1
[6] = AUC in rat at 10 mg/kg, po; format: ADME, organism-based; design: dose 10 mg/kg, route oral; settings: plasma; in short: as §1
[7] = molecular target: CYP2C9 (Homo sapiens, UniProt P11712); test: Inhibition of CYP2C9 at 10 uM; format: ADME
[8] = molecular target: CYP3A4 (Homo sapiens, UniProt P08684); test: Inhibition of CYP3A4 at 10 uM; format: ADME
[9] = Cmax in rat at 10 mg/kg, po; format: ADME, organism-based; design: dose 10 mg/kg, route oral; settings: in vivo; in short: as §1
[10] = molecular target: Cytochrome P450 2C9 (Homo sapiens, UniProt P11712); test: Inhibition of CYP2C9; format: ADME
Sequence of Cytochrome P450 2C9 (P11712 whole entry): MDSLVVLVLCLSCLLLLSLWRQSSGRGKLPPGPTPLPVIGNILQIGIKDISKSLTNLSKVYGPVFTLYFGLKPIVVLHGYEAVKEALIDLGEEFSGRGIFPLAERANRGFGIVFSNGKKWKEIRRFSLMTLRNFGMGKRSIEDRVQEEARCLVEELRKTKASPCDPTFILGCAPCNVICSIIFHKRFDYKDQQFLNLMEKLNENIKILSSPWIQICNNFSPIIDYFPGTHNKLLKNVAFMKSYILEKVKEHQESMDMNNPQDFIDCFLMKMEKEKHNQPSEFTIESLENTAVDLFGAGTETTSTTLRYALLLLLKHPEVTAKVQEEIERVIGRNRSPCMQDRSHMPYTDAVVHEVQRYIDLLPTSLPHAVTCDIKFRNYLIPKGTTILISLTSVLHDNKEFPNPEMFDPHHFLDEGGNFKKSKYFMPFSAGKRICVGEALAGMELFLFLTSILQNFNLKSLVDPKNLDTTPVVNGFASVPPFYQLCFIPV

Sequence of CYP3A4 (P08684 whole entry): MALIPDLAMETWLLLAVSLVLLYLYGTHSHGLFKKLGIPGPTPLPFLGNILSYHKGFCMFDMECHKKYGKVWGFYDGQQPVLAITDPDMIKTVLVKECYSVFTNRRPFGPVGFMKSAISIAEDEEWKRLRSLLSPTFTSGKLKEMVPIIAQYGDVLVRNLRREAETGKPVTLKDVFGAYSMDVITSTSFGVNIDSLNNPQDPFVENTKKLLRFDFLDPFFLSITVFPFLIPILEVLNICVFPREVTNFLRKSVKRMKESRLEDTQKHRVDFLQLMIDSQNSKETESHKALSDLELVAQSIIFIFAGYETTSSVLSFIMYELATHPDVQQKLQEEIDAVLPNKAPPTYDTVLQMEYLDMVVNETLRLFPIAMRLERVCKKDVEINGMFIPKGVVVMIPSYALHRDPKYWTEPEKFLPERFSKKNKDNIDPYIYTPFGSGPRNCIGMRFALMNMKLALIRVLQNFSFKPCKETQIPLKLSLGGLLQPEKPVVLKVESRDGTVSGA
Sequence of CYP2C9 (P11712 whole entry): as the sequence (P11712 whole entry) above

| SMILES | IC50 [1] | IC50 [2] | IC50 [3] | also measured |
| --- | --- | --- | --- | --- |
| CC(C)(C)Sc1c(CC(C)(C)C(=O)O)n(Cc2ccc(Cl)cc2)c2ccc(OCC(O)c3ccc(F)cc3)cc12 (stereo not drawn) | 7 nM | 469 nM | 19 nM | – |
| CC(=O)N1c2ccccc2C[C@H]1COc1ccc2c(c1)cc(CC(C)(C)C(=O)O)n2Cc1ccc(Cl)cc1 | 12.9 nM | 31500 nM | 218 nM | – |
| CC(C)(C)Sc1c(CC(C)(C)C(=O)O)n(Cc2ccc(Cl)cc2)c2ccc(OC[C@@H]3CCC(=O)N3)cc12 | 108 nM | 9020 nM | 616 nM | – |
| CC(C)(C)Sc1c(CC(C)(C)C(=O)O)n(Cc2ccc(Cl)cc2)c2ccc(OC[C@@H]3CCCN3)cc12 | 2780 nM | – | > 10000 nM | – |
| CC(=O)N[C@H](COc1ccc2c(c1)c(SC(C)(C)C)c(CC(C)(C)C(=O)O)n2Cc1ccc(Cl)cc1)c1ccccc1 | 72 nM | 23100 nM | 581 nM | – |
| CC(=O)N1c2ccccc2C[C@H]1COc1ccc2c(c1)c(C(=O)c1ccccc1)c(CC(C)(C)C(=O)O)n2Cc1ccc(Cl)cc1 | 263 nM | 63100 nM | > 10000 nM | – |
| COc1ccc(-c2ccc(Cn3c(CC(C)(C)C(=O)O)c(SC(C)(C)C)c4cc(OC[C@@H]5Cc6ccccc6N5C(C)=O)ccc43)cc2)nn1 | 12.6 nM | 1110 nM | 3.2 nM | – |
| CC(C)(C)Sc1c(CC(C)(C)C(=O)O)n(Cc2ccc(Cl)cc2)c2ccc(OC[C@@H]3Cc4ccccc4N3)cc12 | 4.1 nM | 1430 nM | 85 nM | – |
| CC(=O)N1c2ccccc2C[C@H]1COc1ccc2c(c1)c(C(=O)C(C)(C)C)c(CC(C)(C)C(=O)O)n2Cc1ccc(Cl)cc1 | 1.3 nM | 521 nM | 19 nM | – |
| CC(C)(C)Sc1c(CC(C)(C)C(=O)O)n(Cc2ccc(Cl)cc2)c2ccc(OCC(=O)c3ccc(F)cc3)cc12 | 769 nM | 11800 nM | 13 nM | – |
| CC(C)(C)OC(=O)N1c2ccccc2C[C@H]1COc1ccc2c(c1)c(SC(C)(C)C)c(CC(C)(C)C(=O)O)n2Cc1ccc(Cl)cc1 | 106 nM | – | 1100 nM | – |
| CC(=O)N1c2ccccc2C[C@H]1COc1ccc2c(c1)c(SC(C)(C)C)c(CC(C)(C)C(=O)O)n2Cc1ccc(-c2ccc(F)cn2)cc1 | 0.5 nM | 235 nM | 1.7 nM | – |
| CC(C)(C)Sc1c(CC(C)(C)C(=O)O)n(Cc2ccc(Cl)cc2)c2ccc(OC[C@@H]3CCCN3S(C)(=O)=O)cc12 | 30 nM | 4300 nM | 441 nM | – |
| CC(C)C(=O)N1CCC[C@H]1COc1ccc2c(c1)c(SC(C)(C)C)c(CC(C)(C)C(=O)O)n2Cc1ccc(Cl)cc1 | 51 nM | 5660 nM | 186 nM | – |
| CC(=O)N1CCC[C@H]1COc1ccc2c(c1)c(SC(C)(C)C)c(CC(C)(C)C(=O)O)n2Cc1ccc(Cl)cc1 | 16 nM | 403 nM | 6 nM | CL/F [4]: 20 mL/min/kg; bioavailability [5]: 10%; AUC [6]: 1200 ng·h/mL; inhibition at 10 µM [7]: 93%; inhibition at 10 µM [8]: 64% |
| CCC(=O)N1CCC[C@H]1COc1ccc2c(c1)c(SC(C)(C)C)c(CC(C)(C)C(=O)O)n2Cc1ccc(Cl)cc1 | 1.5 nM | 307 nM | 4 nM | – |
| CC(C)(C)Sc1c(CC(C)(C)C(=O)O)n(Cc2ccc(Cl)cc2)c2ccc(OCC(N)=O)cc12 | 28 nM | 2140 nM | 38 nM | – |

| SMILES | IC50 [1] | IC50 [2] | IC50 [3] | also measured |
| --- | --- | --- | --- | --- |
| CC(=O)N1c2ccccc2C[C@H]1COc1ccc2c(c1)c(CC(C)C)c(CC(C)(C)C(=O)O)n2Cc1ccc(Cl)cc1 | 0.5 nM | 200 nM | 35 nM | inhibition at 10 µM [7]: > 80%; inhibition at 10 µM [8]: > 80% |
| CC(C)(C)OC(=O)N1c2ccccc2C[C@@H]1COc1ccc2c(c1)c(SC(C)(C)C)c(CC(C)(C)C(=O)O)n2Cc1ccc(Cl)cc1 | 102 nM | 12300 nM | > 10000 nM | – |
| CC(=O)N1c2ccccc2C[C@H]1COc1ccc2c(c1)c(C(=O)C(C)C)c(CC(C)(C)C(=O)O)n2Cc1ccc(Cl)cc1 | 20.6 nM | 4900 nM | 20.6 nM | – |
| CC(=O)N1c2ccccc2C[C@H]1COc1ccc2c(c1)c(SC(C)(C)C)c(CC(C)(C)C(=O)O)n2Cc1ccc(Cl)cc1 | 0.5 nM | 169 nM | 1.4 nM | CL/F [4]: 25 mL/min/kg; bioavailability [5]: 11%; Cmax [9]: 270 nM; inhibition at 10 µM [7]: 96%; inhibition at 10 µM [8]: 80% |
| CC(C)(C)Sc1c(CC(C)(C)C(=O)O)n(Cc2ccc(Cl)cc2)c2ccc(OC[C@@H]3CCCN3C(=O)C3CC3)cc12 | 8 nM | 885 nM | 50 nM | – |
| CC(C)(C)Sc1c(CC(C)(C)C(=O)O)n(Cc2ccc(Cl)cc2)c2ccc(OC[C@@H]3CCCN3C(=O)c3ccccc3)cc12 | 110 nM | 22300 nM | 1340 nM | – |
| CC(C)(C)OC(=O)N1CCC[C@@H]1COc1ccc2c(c1)c(SC(C)(C)C)c(CC(C)(C)C(=O)O)n2Cc1ccc(Cl)cc1 | 193 nM | 67800 nM | 1810 nM | – |
| CC(C)(C)OC(=O)N1CCC[C@H]1COc1ccc2c(c1)c(SC(C)(C)C)c(CC(C)(C)C(=O)O)n2Cc1ccc(Cl)cc1 | 29 nM | 17200 nM | 1110 nM | – |
| CC(=O)N1c2ccccc2C[C@H]1COc1ccc2c(c1)c(Cc1ccccc1)c(CC(C)(C)C(=O)O)n2Cc1ccc(Cl)cc1 | 1.5 nM | 428 nM | 15.2 nM | inhibition at 10 µM [7]: > 80%; inhibition at 10 µM [8]: > 80% |
| CC(=O)N1c2ccccc2C[C@H]1COc1ccc2c(c1)c(CCC(C)(C)C)c(CC(C)(C)C(=O)O)n2Cc1ccc(Cl)cc1 | 4.2 nM | 405 nM | 4.7 nM | inhibition at 10 µM [7]: > 80%; inhibition at 10 µM [8]: > 80% |
| CC(=O)N1c2ccccc2C[C@H]1COc1ccc2c(c1)c([S+]([O-])C(C)(C)C)c(CC(C)(C)C(=O)O)n2Cc1ccc(Cl)cc1 (stereo partly drawn) | 335 nM | 23200 nM | 74 nM | – |
| CC(=O)N1c2ccccc2C[C@H]1COc1ccc2c(c1)c(S(=O)(=O)C(C)(C)C)c(CC(C)(C)C(=O)O)n2Cc1ccc(Cl)cc1 | 19 nM | 1740 nM | 4.5 nM | – |
| COc1nc(-c2ccc(Cn3c(CC(C)(C)C(=O)O)c(SC(C)(C)C)c4cc(OC[C@@H]5Cc6ccccc6N5C(C)=O)ccc43)cc2)cs1 | 0.6 nM | 573 nM | 2.5 nM | – |
| COc1ccc(-c2ccc(Cn3c(CC(C)(C)C(=O)O)c(SC(C)(C)C)c4cc(OC[C@@H]5Cc6ccccc6N5C(C)=O)ccc43)cc2)cn1 | 1.8 nM | 276 nM | 9.3 nM | – |
| COc1ccc(-c2ccc(Cn3c(CC(C)(C)C(=O)O)c(SC(C)(C)C)c4cc(OC[C@@H]5Cc6ccccc6N5C(C)=O)ccc43)cc2)nc1 | 0.5 nM | 373 nM | 3.8 nM | – |
| CC(=O)N1c2ccccc2C[C@H]1COc1ccc2c(c1)c(C(=O)C(C)(C)C)c(CC(C)(C)C(=O)[O-])n2Cc1ccc(Cl)cc1.[Na+] | – | – | – | bioavailability [5]: 7%; Cmax [9]: 270 nM |
| CC(C)(C)Sc1c(CC(C)(C)C(=O)O)n(Cc2ccc(Cl)cc2)c2ccc(OCc3ccc4ccccc4n3)cc12 [QUIFLAPON] | – | – | – | IC50 [10]: 500 nM |
